Source: ChEMBL document CHEMBL4706706, “Structure-activity relationship and mechanistic studies for a series of cinnamyl hydroxamate histone deacetylase inhibitors” (Bioorg Med Chem, 2021)
Calls of active or inactive are those of the source. The calls are words filed in the database; no cut-off is given here.

Legend:
[1] = molecular target: T1, Protein deacetylase HDAC6 (Homo sapiens, UniProt Q9UBN7); assay: Inhibition of recombinant human full-length N-terminal GST-tagged HDAC6 (1 to 1215 residues) expressed in baculovirus infected Sf9 insect cells using RHKK(Ac)AMC as substrate preincubated for 5 to 10 mins followed by substrate addition and measured after 2 hrs by fluorescence assay
T1 sequence (Q9UBN7 whole entry): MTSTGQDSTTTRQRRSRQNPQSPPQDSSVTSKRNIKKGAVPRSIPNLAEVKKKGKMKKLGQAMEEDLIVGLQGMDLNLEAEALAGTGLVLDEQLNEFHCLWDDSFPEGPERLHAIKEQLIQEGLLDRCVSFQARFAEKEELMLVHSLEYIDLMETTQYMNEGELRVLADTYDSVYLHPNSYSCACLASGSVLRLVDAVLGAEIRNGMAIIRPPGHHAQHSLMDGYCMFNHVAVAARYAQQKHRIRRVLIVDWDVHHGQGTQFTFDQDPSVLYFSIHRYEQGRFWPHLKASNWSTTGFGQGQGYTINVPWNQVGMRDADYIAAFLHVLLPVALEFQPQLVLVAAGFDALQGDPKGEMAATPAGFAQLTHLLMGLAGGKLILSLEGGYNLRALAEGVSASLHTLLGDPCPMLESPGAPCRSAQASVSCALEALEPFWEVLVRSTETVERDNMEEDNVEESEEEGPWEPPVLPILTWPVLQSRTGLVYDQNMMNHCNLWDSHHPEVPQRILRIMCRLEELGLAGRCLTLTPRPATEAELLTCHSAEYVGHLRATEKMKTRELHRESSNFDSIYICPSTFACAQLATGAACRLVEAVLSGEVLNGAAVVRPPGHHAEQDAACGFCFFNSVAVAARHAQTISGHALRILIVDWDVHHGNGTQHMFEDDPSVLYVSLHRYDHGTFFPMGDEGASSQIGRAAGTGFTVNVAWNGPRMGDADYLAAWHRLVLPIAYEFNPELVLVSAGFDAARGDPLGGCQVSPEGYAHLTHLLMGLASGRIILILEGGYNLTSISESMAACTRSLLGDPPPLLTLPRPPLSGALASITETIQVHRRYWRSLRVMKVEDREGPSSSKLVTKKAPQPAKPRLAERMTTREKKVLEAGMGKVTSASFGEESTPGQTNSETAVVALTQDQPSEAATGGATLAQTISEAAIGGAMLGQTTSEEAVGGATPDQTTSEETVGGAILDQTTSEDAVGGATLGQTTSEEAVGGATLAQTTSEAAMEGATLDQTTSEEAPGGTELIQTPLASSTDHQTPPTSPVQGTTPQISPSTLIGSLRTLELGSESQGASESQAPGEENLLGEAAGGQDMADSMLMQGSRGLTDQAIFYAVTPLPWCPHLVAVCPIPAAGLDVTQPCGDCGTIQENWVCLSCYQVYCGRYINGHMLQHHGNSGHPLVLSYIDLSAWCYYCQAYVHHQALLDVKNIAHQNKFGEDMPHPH

HCT-116 = assay: Cytotoxicity against human HCT-116 cells assessed as reduction in cell viability measured after 72 hrs by MTT assay; type: functional, cell-based; conditions: HCT-116, 72 h
Histone deacetylase 1 = Histone deacetylase 1 (Homo sapiens, UniProt Q13547); assay: Inhibition of recombinant human full-length C-terminal FLAG/His-tagged HDAC1 (1 to 482 residues) expressed in baculovirus infected Sf9 insect cells using RHKK(Ac)AMC as substrate preincubated for 5 to 10 mins followed by substrate addition and measured after 2 hrs by fluorescence assay
Jurkat [2] = assay: Cytotoxicity against human Jurkat cells assessed as reduction in cell viability measured after 72 hrs by MTT assay; type: functional, cell-based
[3] = molecular target: T2, Histone deacetylase (Homo sapiens) (UniProt Q13547+O15379+Q9UBN7+Q92769+Q9UQL6+Q8WUI4+Q9BY41+Q96DB2+P56524+Q9UKV0+Q969S8); assay: Inhibition of HDAC in human HeLa cell nuclear extracts at 100 uM relative to control; type: subcellular; conditions: Nucleus
Method in brief: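 Total HDAC activity measured with HeLa nuclear extract as enzyme source; single dose of 100 µM run in duplicate.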

MCF7 = assay: Cytotoxicity against human MCF7 cells assessed as reduction in cell viability measured after 72 hrs by MTT assay; type: functional, cell-based; conditions: MCF7, 72 h
NAMALVA [4] = assay: Cytotoxicity against human NAMALVA cells assessed as reduction in cell viability measured after 72 hrs by MTT assay; type: functional, cell-based
Homo sapiens = organism: Homo sapiens; assay: Selectivity index, ratio of IC50 for inhibition of recombinant human full-length C-terminal FLAG/His-tagged HDAC1 (1 to 482 residues) expressed in baculovirus infected Sf9 insect cells to IC50 for inhibition of recombinant human full-length N-terminal GST-tagged HDAC6 (1 to 1215 residues) expressed in baculovirus infected Sf9 insect cells
NAMALVA [5] = assay: Induction of apoptosis in human NAMALVA cells assessed as viable cells at 0.5 times IC50 measured after 48 hrs by Annexin V-FITC/7AAD staining based flow cytometry (reference value: 90.4%); type: functional
[6] = molecular target: T3, Protein deacetylase HDAC6 (Homo sapiens) (UniProt Q9UBN7); assay: Inhibition of HDAC6 in human Jurkat cells assessed as increase in acetylated alpha-tubulin expression at IC50 measured after 48 hrs by Western blot analysis; type: cell-based
T3 sequence (whole entry): T1 sequence (Q9UBN7 whole entry)

[7] = molecular target: T3, Protein deacetylase HDAC6 (Homo sapiens); assay: Inhibition of HDAC6 in human NAMALVA cells assessed as increase in acetylated alpha-tubulin expression at IC50 measured after 48 hrs by Western blot analysis; type: cell-based
[8] = molecular target: T2, Histone deacetylase (Homo sapiens); assay: Inhibition of HDAC in human NAMALVA cells assessed as increase in gammaH2AX expression at IC50 measured after 48 hrs by Western blot analysis; type: cell-based
Jurkat [9] = assay: Cytotoxicity against human Jurkat cells assessed as reduction in cell viability MTT assay; type: functional, cell-based; conditions: time 24-72 hrs, TDE = time-dependent effect
Method in brief: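 Jurkat cells (2 × 10^4/well) in RPMI with 10% FBS and 1% penicillin–streptomycin, exposed 24, 48 and 72 h to compound (0.0032–50 μM); 1% DMSO as negative control. MTT at 0.5 mg/mL final for 3 h, formazan dissolved in 0.1 N HCl/isopropanol. IC50 with 95% confidence intervals from sigmoidal nonlinear regression; mean ± SEM.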

NAMALVA [10] = assay: Induction of apoptosis in human NAMALVA cells assessed as necrotic cells at 0.5 times IC50 measured after 48 hrs by Annexin V-FITC/7AAD staining based flow cytometry (reference value: 1.05%); type: functional
Jurkat [11] = assay: Effect on phosphoserine expression in human Jurkat cells at IC50 measured after 48 hrs by Western blot analysis; type: functional, cell-based
Jurkat [12] = assay: Induction of apoptosis in human Jurkat cells assessed as viable cells at 0.5 times IC50 measured after 48 hrs by Annexin V-FITC/7AAD staining based flow cytometry (reference value: 85.2%); type: functional
Jurkat [13] = assay: Effect on phosphotyrosine expression in human Jurkat cells at IC50 measured after 48 hrs by Western blot analysis; type: functional, cell-based
NAMALVA [14] = assay: Induction of apoptosis in human NAMALVA cells assessed as early apoptotic cells at 0.5 times IC50 measured after 48 hrs by Annexin V-FITC/7AAD staining based flow cytometry (reference value: 5.07%); type: functional
NAMALVA [15] = assay: Effect on phosphoserine expression in human NAMALVA cells at IC50 measured after 48 hrs by Western blot analysis; type: functional, cell-based
Jurkat [16] = assay: Cytotoxicity against human Jurkat cells assessed as reduction in cell viability measured after 24 hrs MTT assay; type: functional, cell-based
NAMALVA [17] = assay: Induction of apoptosis in human NAMALVA cells assessed as late apoptotic cells at 0.5 times IC50 measured after 48 hrs by Annexin V-FITC/7AAD staining based flow cytometry (reference value: 3.52%); type: functional
Jurkat [18] = assay: Cytotoxicity against human Jurkat cells assessed as reduction in cell viability measured after 48 hrs MTT assay; type: functional, cell-based
Jurkat [19] = assay: Induction of apoptosis in human Jurkat cells assessed as necrotic cells at 0.5 times IC50 measured after 48 hrs by Annexin V-FITC/7AAD staining based flow cytometry (reference value: 0.23%); type: functional
[20] = Cytotoxicity against human HS5 cells assessed as reduction in cell viability measured after 72 hrs by MTT assay; type: ADME, cell-based; conditions: HS5, 72 h
Jurkat [21] = assay: Induction of apoptosis in human Jurkat cells assessed as early apoptotic cells at 0.5 times IC50 measured after 48 hrs by Annexin V-FITC/7AAD staining based flow cytometry (reference value: 6.05%); type: functional
Jurkat [22] = assay: Cytotoxicity against human Jurkat cells assessed as reduction in cell proliferation at IC50 measured after 48 hrs by Ki-67 staining based fluorescence assay; type: functional
Method in brief: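 Ki-67 stained per kit instructions; mean fluorescence intensity by flow cytometry, normalized to untreated cells; at least three independent experiments, ANOVA with Bonferroni post-test.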

NAMALVA [23] = assay: Effect on phosphotyrosine expression in human NAMALVA cells at IC50 measured after 48 hrs by Western blot analysis; type: functional, cell-based
Jurkat [24] = assay: Induction of apoptosis in human Jurkat cells assessed as late apoptotic cells at 0.5 times IC50 measured after 48 hrs by Annexin V-FITC/7AAD staining based flow cytometry (reference value: 6.77%); type: functional
[25] = molecular target: T2, Histone deacetylase (Homo sapiens); assay: Inhibition of HDAC in human Jurkat cells assessed as increase in gammaH2AX expression at IC50 measured after 48 hrs by Western blot analysis; type: cell-based
[26] = Selectivity ratio of IC50 for human HCT-116 cells to IC50 for human Jurkat cells; type: functional
[27] = Selectivity index, ratio of IC50 for human HS5 cells to IC50 for human NAMALVA cells
[28] = Selectivity index, ratio of IC50 for human HS5 cells to IC50 for human Jurkat cells
[29] = Selectivity ratio of IC50 for human HCT-116 cells to IC50 for human NAMALVA cells; type: functional

Histone deacetylase 1, sequence (Q13547 whole entry, the tested form may be a part): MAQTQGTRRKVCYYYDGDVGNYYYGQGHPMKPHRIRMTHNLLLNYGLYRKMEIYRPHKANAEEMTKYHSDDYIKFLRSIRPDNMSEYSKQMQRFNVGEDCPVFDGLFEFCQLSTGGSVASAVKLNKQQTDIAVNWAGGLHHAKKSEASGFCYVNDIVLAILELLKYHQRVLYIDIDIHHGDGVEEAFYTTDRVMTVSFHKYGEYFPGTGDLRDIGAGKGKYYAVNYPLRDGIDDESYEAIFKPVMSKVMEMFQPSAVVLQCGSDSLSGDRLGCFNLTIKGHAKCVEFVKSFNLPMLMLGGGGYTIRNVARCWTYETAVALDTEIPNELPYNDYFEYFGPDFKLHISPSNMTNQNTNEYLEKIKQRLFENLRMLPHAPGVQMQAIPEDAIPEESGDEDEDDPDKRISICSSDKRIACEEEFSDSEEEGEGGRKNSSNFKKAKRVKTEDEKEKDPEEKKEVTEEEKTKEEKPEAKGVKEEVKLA

Row | Structure (SMILES) | IC50 [1] | IC50 (HCT-116) | IC50 (Histone deacetylase 1) | IC50 (Jurkat [2]) | inhibition [3] | IC50 (MCF7) | IC50 (NAMALVA [4]) | Ratio IC50 (Homo sapiens) | Activity (NAMALVA [5]) | inhibition [6] | inhibition [7] | inhibition [8] | Activity (Jurkat [9]) | Activity (NAMALVA [10]) | inhibition (Jurkat [11]) | Activity (Jurkat [12]) | inhibition (Jurkat [13]) | Activity (NAMALVA [14]) | inhibition (NAMALVA [15]) | IC50 (Jurkat [16]) | further results
1 | O=C(CCc1ccc(NC(=O)Nc2ccc(Cl)cc2)cc1)NO | 105 nM | 17900 nM | 941 nM | 410 nM | 98% | > 50000 nM | 370 nM | 9 |  |  |  |  |  |  |  |  |  |  |  |  | 
2 | O=C(/C=C/c1ccc(NC(=O)Nc2ccc(Cl)cc2)cc1)NO | 8.1 nM | 29900 nM |  | 40 nM | 93% | > 50000 nM | 200 nM |  | 72.5% | Active | Active | Active | Tde | 0.68% | inactive | 88.4% | inactive | 17.9% | inactive | 2600 nM | Activity (NAMALVA [17]): 8.85%; IC50 (Jurkat [18]): 600 nM; Activity (Jurkat [19]): 0.28%; IC50 [20]: 1700 nM; Activity (Jurkat [21]): 7.92%; Activity (Jurkat [22]): Active; inhibition (NAMALVA [23]): inactive; Activity (Jurkat [24]): 4.28%; inhibition [25]: Active
3 | O=C(Nc1ccc(Cl)cc1)Nc1ccc(C(=O)NO)cc1 | 20.7 nM | > 50000 nM | 1320 nM | 1060 nM | 92% | > 50000 nM | 870 nM | 64 |  |  |  |  |  |  |  |  |  |  |  |  | 
4 | O=C(/C=C/c1ccc(NC(=O)Nc2ccc([N+](=O)[O-])cc2)cc1)NO |  | 12600 nM |  | 90 nM |  | > 50000 nM | 580 nM |  | 82.8% | Active | Active | Active | Tde | 1.2% | inactive | 87.1% | inactive | 10.1% | inactive | 2700 nM | Ratio IC50 [26]: 140; Ratio IC50 [27]: 5; Ratio IC50 [28]: 33; Activity (NAMALVA [17]): 5.89%; IC50 (Jurkat [18]): 700 nM; Ratio IC50 [29]: 22; Activity (Jurkat [19]): 0.18%; IC50 [20]: 3000 nM; Activity (Jurkat [21]): 5.74%; Activity (Jurkat [22]): Active; inhibition (NAMALVA [23]): inactive; Activity (Jurkat [24]): 7.03%; inhibition [25]: Active
